According to ChEMBL document CHEMBL2157941, “Synthesis and characterization of some new quinoline based derivatives endowed with broad spectrum antimicrobial potency” (2012):
Converted amounts (≈) assume the structure as drawn.

Tests used:
Format in all cases: functional
Pseudomonas aeruginosa = assay: Antibacterial activity against Pseudomonas aeruginosa MTCC 1688 after 24 hrs by serial broth dilution method; conditions: MTCC 1688, 24 h
Summary of the method: (§1)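 Read-out was the individual minimum inhibitory concentration for each bacterial or fungal strain.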

Staphylococcus aureus = assay: Antibacterial activity against Staphylococcus aureus MTCC 96 after 24 hrs by serial broth dilution method; conditions: MTCC 96, 24 h; summary of the method: as §1
Streptococcus pyogenes = assay: Antibacterial activity against Streptococcus pyogenes MTCC 442 after 24 hrs by serial broth dilution method; conditions: MTCC 442, 24 h; summary of the method: as §1
Candida albicans = assay: Antifungal activity against Candida albicans MTCC 227 after 48 hrs by serial broth dilution method; conditions: MTCC 227, 48 h; summary of the method: as §1
Aspergillus niger = assay: Antifungal activity against Aspergillus niger MTCC 282 after 48 hrs by serial broth dilution method; conditions: MTCC 282, 48 h; summary of the method: as §1
Escherichia coli = assay: Antibacterial activity against Escherichia coli MTCC 443 after 24 hrs by serial broth dilution method; conditions: MTCC 443, 24 h; summary of the method: as §1
Aspergillus clavatus = assay: Antifungal activity against Aspergillus clavatus MTCC 1323 after 48 hrs by serial broth dilution method; conditions: MTCC 1323, 48 h; summary of the method: as §1

SMILES | MIC (Pseudomonas aeruginosa) | MIC (Staphylococcus aureus) | MIC (Streptococcus pyogenes) | MIC (Candida albicans) | MIC (Aspergillus niger) | MIC (Escherichia coli) | MIC (Aspergillus clavatus)
O=C(CN1CCOCC1)Nc1nc(-c2ccccc2)cc(-c2cc3cc(F)ccc3nc2Cl)n1 | 500 µg/mL (≈ 1050 µM) | 500 µg/mL (≈ 1050 µM) | 250 µg/mL (≈ 523 µM) | 1000 µg/mL (≈ 2090 µM) | 500 µg/mL (≈ 1050 µM) | 250 µg/mL (≈ 523 µM) | 250 µg/mL (≈ 523 µM)
O=C(CN1CCOCC1)Nc1nc(-c2ccccc2O)cc(-c2cc3cc(F)ccc3nc2Cl)n1 | 500 µg/mL (≈ 1010 µM) | 500 µg/mL (≈ 1010 µM) | 500 µg/mL (≈ 1010 µM) | 1000 µg/mL (≈ 2020 µM) | 250 µg/mL (≈ 506 µM) | 1000 µg/mL (≈ 2020 µM) | 500 µg/mL (≈ 1010 µM)
O=C(CN1CCOCC1)Nc1nc(-c2ccc(O)cc2)cc(-c2cc3cc(F)ccc3nc2Cl)n1 | 1000 µg/mL (≈ 2020 µM) | 1000 µg/mL (≈ 2020 µM) | 1000 µg/mL (≈ 2020 µM) | 500 µg/mL (≈ 1010 µM) | 500 µg/mL (≈ 1010 µM) | 500 µg/mL (≈ 1010 µM) | 1000 µg/mL (≈ 2020 µM)
COc1ccc(-c2cc(-c3cc4cc(F)ccc4nc3Cl)nc(NC(=O)CN3CCOCC3)n2)cc1 | 250 µg/mL (≈ 492 µM) | 500 µg/mL (≈ 984 µM) | 250 µg/mL (≈ 492 µM) | 1000 µg/mL (≈ 1970 µM) | 250 µg/mL (≈ 492 µM) | 500 µg/mL (≈ 984 µM) | 500 µg/mL (≈ 984 µM)
O=C(CN1CCOCC1)Nc1nc(-c2ccccc2Cl)cc(-c2cc3cc(F)ccc3nc2Cl)n1 | 100 µg/mL (≈ 195 µM) | 100 µg/mL (≈ 195 µM) | 100 µg/mL (≈ 195 µM) | 500 µg/mL (≈ 976 µM) | 100 µg/mL (≈ 195 µM) | 50 µg/mL (≈ 97.6 µM) | 100 µg/mL (≈ 195 µM)
O=C(CN1CCOCC1)Nc1nc(-c2ccc(Cl)cc2)cc(-c2cc3cc(F)ccc3nc2Cl)n1 | 50 µg/mL (≈ 97.6 µM) | 250 µg/mL (≈ 488 µM) | 100 µg/mL (≈ 195 µM) | 250 µg/mL (≈ 488 µM) | 100 µg/mL (≈ 195 µM) | 100 µg/mL (≈ 195 µM) | 100 µg/mL (≈ 195 µM)
O=C(CN1CCOCC1)Nc1nc(-c2ccccc2F)cc(-c2cc3cc(F)ccc3nc2Cl)n1 | 25 µg/mL (≈ 50.4 µM) | 50 µg/mL (≈ 101 µM) | 50 µg/mL (≈ 101 µM) | 100 µg/mL (≈ 202 µM) | 50 µg/mL (≈ 101 µM) | 12.5 µg/mL (≈ 25.2 µM) | 25 µg/mL (≈ 50.4 µM)
O=C(CN1CCOCC1)Nc1nc(-c2cccc(F)c2)cc(-c2cc3cc(F)ccc3nc2Cl)n1 | 100 µg/mL (≈ 202 µM) | 250 µg/mL (≈ 504 µM) | 250 µg/mL (≈ 504 µM) | 250 µg/mL (≈ 504 µM) | 250 µg/mL (≈ 504 µM) | 100 µg/mL (≈ 202 µM) | 250 µg/mL (≈ 504 µM)
O=C(CN1CCOCC1)Nc1nc(-c2ccc(F)cc2)cc(-c2cc3cc(F)ccc3nc2Cl)n1 | 50 µg/mL (≈ 101 µM) | 100 µg/mL (≈ 202 µM) | 100 µg/mL (≈ 202 µM) | 100 µg/mL (≈ 202 µM) | 100 µg/mL (≈ 202 µM) | 50 µg/mL (≈ 101 µM) | 100 µg/mL (≈ 202 µM)
O=C(CN1CCOCC1)Nc1nc(-c2ccccc2[N+](=O)[O-])cc(-c2cc3cc(F)ccc3nc2Cl)n1 | 100 µg/mL (≈ 191 µM) | 50 µg/mL (≈ 95.6 µM) | 50 µg/mL (≈ 95.6 µM) | 100 µg/mL (≈ 191 µM) | 50 µg/mL (≈ 95.6 µM) | 100 µg/mL (≈ 191 µM) | 100 µg/mL (≈ 191 µM)
O=C(CN1CCOCC1)Nc1nc(-c2cccc([N+](=O)[O-])c2)cc(-c2cc3cc(F)ccc3nc2Cl)n1 | 100 µg/mL (≈ 191 µM) | 250 µg/mL (≈ 478 µM) | 100 µg/mL (≈ 191 µM) | 250 µg/mL (≈ 478 µM) | 100 µg/mL (≈ 191 µM) | 250 µg/mL (≈ 478 µM) | 500 µg/mL (≈ 956 µM)
O=C(CN1CCOCC1)Nc1nc(-c2ccc([N+](=O)[O-])cc2)cc(-c2cc3cc(F)ccc3nc2Cl)n1 | 50 µg/mL (≈ 95.6 µM) | 100 µg/mL (≈ 191 µM) | 100 µg/mL (≈ 191 µM) | 100 µg/mL (≈ 191 µM) | 100 µg/mL (≈ 191 µM) | 25 µg/mL (≈ 47.8 µM) | 50 µg/mL (≈ 95.6 µM)
O=C1CSC(N2N=C(c3ccccc3O)CC2c2cc3cc(F)ccc3nc2Cl)=N1 (centres undefined) | 500 µg/mL (≈ 1130 µM) | 1000 µg/mL (≈ 2270 µM) | 500 µg/mL (≈ 1130 µM) | 1000 µg/mL (≈ 2270 µM) | 1000 µg/mL (≈ 2270 µM) | 250 µg/mL (≈ 567 µM) | 1000 µg/mL (≈ 2270 µM)
O=C1CSC(N2N=C(c3ccc(O)cc3)CC2c2cc3cc(F)ccc3nc2Cl)=N1 (centres undefined) | 250 µg/mL (≈ 567 µM) | 500 µg/mL (≈ 1130 µM) | 250 µg/mL (≈ 567 µM) | 1000 µg/mL (≈ 2270 µM) | 500 µg/mL (≈ 1130 µM) | 500 µg/mL (≈ 1130 µM) | 1000 µg/mL (≈ 2270 µM)
COc1ccc(C2=NN(C3=NC(=O)CS3)C(c3cc4cc(F)ccc4nc3Cl)C2)cc1 (centres undefined) | 1000 µg/mL (≈ 2200 µM) | 500 µg/mL (≈ 1100 µM) | 1000 µg/mL (≈ 2200 µM) | 1000 µg/mL (≈ 2200 µM) | 500 µg/mL (≈ 1100 µM) | 1000 µg/mL (≈ 2200 µM) | 500 µg/mL (≈ 1100 µM)
O=C1CSC(N2N=C(c3ccccc3Cl)CC2c2cc3cc(F)ccc3nc2Cl)=N1 (centres undefined) | 100 µg/mL (≈ 218 µM) | 250 µg/mL (≈ 544 µM) | 50 µg/mL (≈ 109 µM) | 500 µg/mL (≈ 1090 µM) | 100 µg/mL (≈ 218 µM) | 50 µg/mL (≈ 109 µM) | 50 µg/mL (≈ 109 µM)
O=C1CSC(N2N=C(c3ccc(Cl)cc3)CC2c2cc3cc(F)ccc3nc2Cl)=N1 (centres undefined) | 250 µg/mL (≈ 544 µM) | 50 µg/mL (≈ 109 µM) | 50 µg/mL (≈ 109 µM) | 500 µg/mL (≈ 1090 µM) | 50 µg/mL (≈ 109 µM) | 500 µg/mL (≈ 1090 µM) | 100 µg/mL (≈ 218 µM)
O=C1CSC(N2N=C(c3ccccc3F)CC2c2cc3cc(F)ccc3nc2Cl)=N1 (centres undefined) | 50 µg/mL (≈ 113 µM) | 100 µg/mL (≈ 226 µM) | 100 µg/mL (≈ 226 µM) | 250 µg/mL (≈ 564 µM) | 50 µg/mL (≈ 113 µM) | 25 µg/mL (≈ 56.4 µM) | 500 µg/mL (≈ 1130 µM)
O=C1CSC(N2N=C(c3cccc(F)c3)CC2c2cc3cc(F)ccc3nc2Cl)=N1 (centres undefined) | 250 µg/mL (≈ 564 µM) | 500 µg/mL (≈ 1130 µM) | 500 µg/mL (≈ 1130 µM) | 100 µg/mL (≈ 226 µM) | 500 µg/mL (≈ 1130 µM) | 500 µg/mL (≈ 1130 µM) | 500 µg/mL (≈ 1130 µM)
O=C1CSC(N2N=C(c3ccc(F)cc3)CC2c2cc3cc(F)ccc3nc2Cl)=N1 (centres undefined) | 50 µg/mL (≈ 113 µM) | 100 µg/mL (≈ 226 µM) | 25 µg/mL (≈ 56.4 µM) | 1000 µg/mL (≈ 2260 µM) | 250 µg/mL (≈ 564 µM) | 50 µg/mL (≈ 113 µM) | 100 µg/mL (≈ 226 µM)
O=C1CSC(N2N=C(c3ccccc3[N+](=O)[O-])CC2c2cc3cc(F)ccc3nc2Cl)=N1 (centres undefined) | 12.5 µg/mL (≈ 26.6 µM) | 100 µg/mL (≈ 213 µM) | 25 µg/mL (≈ 53.2 µM) | 100 µg/mL (≈ 213 µM) | 25 µg/mL (≈ 53.2 µM) | 25 µg/mL (≈ 53.2 µM) | 12.5 µg/mL (≈ 26.6 µM)
O=C1CSC(N2N=C(c3cccc([N+](=O)[O-])c3)CC2c2cc3cc(F)ccc3nc2Cl)=N1 (centres undefined) | 500 µg/mL (≈ 1060 µM) | 1000 µg/mL (≈ 2130 µM) | 500 µg/mL (≈ 1060 µM) | 500 µg/mL (≈ 1060 µM) | 100 µg/mL (≈ 213 µM) | 250 µg/mL (≈ 532 µM) | 50 µg/mL (≈ 106 µM)
O=C1CSC(N2N=C(c3ccc([N+](=O)[O-])cc3)CC2c2cc3cc(F)ccc3nc2Cl)=N1 (centres undefined) | 100 µg/mL (≈ 213 µM) | 250 µg/mL (≈ 532 µM) | 50 µg/mL (≈ 106 µM) | 250 µg/mL (≈ 532 µM) | 100 µg/mL (≈ 213 µM) | 50 µg/mL (≈ 106 µM) | 100 µg/mL (≈ 213 µM)
O=C1CSC(N2N=C(c3ccccc3)CC2c2cc3cc(F)ccc3nc2Cl)=N1 (centres undefined) | 250 µg/mL (≈ 588 µM) | 500 µg/mL (≈ 1180 µM) | 1000 µg/mL (≈ 2350 µM) | 1000 µg/mL (≈ 2350 µM) | 1000 µg/mL (≈ 2350 µM) | 500 µg/mL (≈ 1180 µM) | 500 µg/mL (≈ 1180 µM)
O=C(O)c1cn(C2CC2)c2cc(N3CCNCC3)c(F)cc2c1=O [CIPROFLOXACIN] |  | 50 µg/mL (≈ 151 µM) | 50 µg/mL (≈ 151 µM) |  |  | 25 µg/mL (≈ 75.4 µM) | 
COC1=CC(=O)C[C@@H](C)[C@]12Oc1c(Cl)c(OC)cc(OC)c1C2=O [GRISEOFULVIN] |  |  |  | 500 µg/mL (≈ 1420 µM) | 100 µg/mL (≈ 283 µM) |  | 100 µg/mL (≈ 283 µM)
